# Experimental data published in PubChem BioAssay.
# The source made the active and inactive calls.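 The calls were made as follows, unless noted: active = viability loss from added drug above about 55%, and viability with drug at most 40%, in both replicates (limit read from the data, passing the limit was not always enough); inconclusive = both conditions met in only one replicate; inactive = neither replicate meets both conditions.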
# Assays:
# [1] = reduced viability of SK-BR-3 breast cancer cells – cell-based, 24 h, human, pilot screen (AID 572;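 active = viability at or below 10% of carrier control in both of two separate runs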;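 also: compound exposure lasted between 18 and 24 h rather than exactly 24 h; 100% = carrier-treated control wells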); conditions: SK-BR-3 viability, CellTiter-Glo luminescence, at 10 µM, stronger effect = lower value
# [2] = MRP1 drug-resistance reversers in H69AR cells – cell-based, doxorubicin co-treatment, pilot screen (AID 601); conditions: CellTiter-Glo, 72 h, at 10 µM; for differential viability (reversal): stronger effect = higher value
# [3] = yeast transport mutant growth inhibition pilot in 384-well plates, post-Golgi transport modulator project (AID 636; in the data active = inhibition above about 31%); conditions: absorbance 615 nm, about 18 h, stronger effect = higher value
# [4] = growth suppression of yeast trafficking mutant, preliminary HTS, modulators of trafficking downstream of Golgi apparatus project, 1536-format plate, OD 615 nm (AID 637; in the data active = inhibition above about 30%); conditions: yeast transport mutant growth, absorbance 615 nm, 18 h; stronger effect = higher value
# [5] = HUVEC growth inhibition – cell-based, human, primary screen (AID 575;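 active = viability at or below 30% in both replicate assays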;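 also: 100% = median of untreated cell wells with 0.1% DMSO on each plate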); conditions: HUVEC proliferation, CellTiter-Glo luminescence, 72 h; at 10 µM; stronger effect = lower value
# Procedure, shortened: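 Assay system: primary human umbilical vein endothelial cells / Buffer or medium: endothelial basal medium with 2% FBS plus growth supplements / Compound dosing: one dose, 10 µM final, 0.1% DMSO / Timing: 72 h treatment at 37 °C / Signal: CTG luminescence / Benchmarks: 32 DMSO-only cell-control wells (high), 32 MePR drug-control wells (low) per plate / Plate: collagen-coated 384-well format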
# [6] = H69AR cell proliferation blockers – human, duplicate replicates, primary screen (AID 580;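 active = viability at or under a set limit in both replicates, limit being median viability minus 3 SD, cut at about 48% in these data, passing the limit was not always enough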;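 also: 100% = mean luminescence of untreated wells and 0% = no signal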); conditions: H69AR lung tumor cells viability, ATP luminescence, 72 h; at 10 µM; stronger effect = lower value
# [7] = H69AR cells + 2 uM doxorubicin, measured here: viability with 2 uM doxorubicin, stronger effect = lower value
# [8] = H69AR cells, compound alone cytotoxicity
SMILES,viability [1],differential viability (reversal) ([2]; H69AR cells + 2 uM doxorubicin),"viability [2, 7] [%]","viability [2, 8] [%]",inhibition [3],inhibition [4],viability [5],viability [6]
CC(C)Cn1c2c(c(O)c(C(=O)Nc3ncccc3O)c1=O)CCCC2,91% (inactive),-10.7% (inactive),63.1,52.4,-2% (inactive),-2.91% (inactive),–,–
COc1cc2c(OC)cccc2cc1C(=O)O,–,2.57% (inactive),85.7,88.2,-1.32% (inactive),12.1% (inactive),95% (inactive),88.2% (inactive)
O=C(Cn1c(=O)[nH]c2ccsc2c1=O)N1CCN(c2ccc(F)cc2)CC1,–,1.24% (inactive),86,87.2,-1.84% (inactive),4.6% (inactive),91% (inactive),87.2% (inactive)
CC1Cc2ccccc2N1S(=O)(=O)c1ccc2c(c1)n(C)c(=O)c(=O)n2C (centres undefined),–,-2.65% (inactive),86.4,83.7,-4.93% (inactive),0% (inactive),80.8% (inactive),83.7% (inactive)
CNCCCN1c2ccccc2CCc2ccccc21,–,14.6% (inactive),75.8,90.4,–,–,82.1% (inactive),90.4% (inactive)
CN(C)c1cccc(N=C2C=C(N3CCOCC3)CC(C)(C)C2)c1,–,-1.85% (inactive),93.7,91.8,-1.04% (inactive),-8.41% (inactive),106% (inactive),91.8% (inactive)
Cc1ccc(-c2nn3c(C)nnc3s2)cc1N,–,16.5% (inactive),78.2,94.7,-7.47% (inactive),3.33% (inactive),83.5% (inactive),94.7% (inactive)
CC1CCN(C(=O)c2cc(-c3ccc(Cl)c(Cl)c3)on2)CC1,–,10.5% (inactive),80.2,90.7,-2.11% (inactive),0.95% (inactive),77.1% (inactive),90.7% (inactive)
O=c1cc(CSc2nnc(COc3ccc(Cl)cc3)o2)c2ccccc2[nH]1,–,-2.67% (inactive),92.9,90.2,-2.11% (inactive),-6.67% (inactive),86.8% (inactive),90.2% (inactive)
Cc1ccc2[nH]c3c(c2c1)CN(C(=O)CN1CCN(c2cccc(C)c2C)CC1)CC3,79% (inactive),-6.55% (inactive),37.6,31,0% (inactive),4.36% (inactive),–,–
CC(=O)Nc1ccc(NC(=O)c2ccccc2N(C)S(C)(=O)=O)cc1,–,3.22% (inactive),91.7,94.9,-6.71% (inactive),-0.79% (inactive),101% (inactive),94.9% (inactive)
COc1ccc(Cl)c(N2CCN(CCCNC(=O)Nc3ccc(C)cc3)CC2)c1,98% (inactive),-14.9% (inactive),60.3,45.4,-5.34% (inactive),-2.91% (inactive),–,–
Cn1cnc2c1c(=O)n(Cc1cccc(Br)c1)c(=O)n2C,–,4.32% (inactive),82.6,86.9,-4% (inactive),5.24% (inactive),90.3% (inactive),86.9% (inactive)
O=C(CC1CCCCC1)NCc1ccccn1,–,12.9% (inactive),82.9,95.8,-3.42% (inactive),-6.67% (inactive),92.2% (inactive),95.8% (inactive)
N=c1ncn(CC(O)CN2CCOCC2)c2nc(N3CCOCC3)[nH]c12 (centres undefined),–,12.4% (inactive),86.2,98.6,0.4% (inactive),-1.9% (inactive),92.6% (inactive),98.6% (inactive)
COC(=O)Nc1nc2ccc(Sc3ccccc3)cc2[nH]1,90% (inactive),-13.4% (inactive),25.1,11.7,3.25% (inactive),25.2% (inactive),–,–
O=S(=O)(c1ccc(Oc2ccc(-c3nnco3)cc2)nc1)N1CCC(Cc2ccccc2)CC1,109% (inactive),-8.52% (inactive),60.4,51.9,-4.11% (inactive),-10.3% (inactive),–,–
CNCCCC12CCC(c3ccccc31)c1ccccc12,–,6.27% (inactive),63.8,70.1,–,–,77.4% (inactive),70.1% (inactive)
COc1cc(NC(=O)Cc2ccccc2OC)cc(OC)c1,–,3.67% (inactive),92,95.7,0.27% (inactive),-6.67% (inactive),96.9% (inactive),95.7% (inactive)
COc1ccccc1N1CCN(Cc2nc(N)nc(Nc3ccc(C)c(Cl)c3)n2)CC1,104% (inactive),-26.3% (inactive),65.1,38.8,-1.3% (inactive),-3.28% (inactive),–,–
Cc1nnc(SCC(=O)N2CCC(C(N)=O)CC2)s1,–,-8.62% (inactive),99.8,91.2,-1.2% (inactive),-5.24% (inactive),93.5% (inactive),91.2% (inactive)

SMILES,viability [1],differential viability (reversal) ([2]; H69AR cells + 2 uM doxorubicin),"viability [2, 7] [%]","viability [2, 8] [%]",inhibition [3],inhibition [4],viability [5],viability [6]
Cc1nc(C)c(C(=O)C2=C(O)C(=O)N(CCN3CCOCC3)C2c2ccco2)s1 (centres undefined),–,-3.34% (inactive),89.7,86.3,-4.8% (inactive),3.02% (inactive),109% (inactive),86.3% (inactive)
CCOC(=O)c1ccc(NC(=O)N2CCN(CCc3ccccc3)CC2)cc1,–,10.2% (inactive),90.4,101,-2.11% (inactive),-0.32% (inactive),91.7% (inactive),101% (inactive)
Cc1ccc(Nc2cc(C)nc3nnnn23)cc1,–,8.3% (inactive),85.1,93.4,-5.06% (inactive),-2.06% (inactive),78.5% (inactive),93.4% (inactive)
CC(=O)C1=C(C)NC(=O)NC1c1cccc(O)c1 (centres undefined),–,8.07% (inactive),86.3,94.4,-2.93% (inactive),0.16% (inactive),99.8% (inactive),94.4% (inactive)
O=C1CC(Cc2ccccc2)C(=O)N1CCc1ccc2c(c1)OCO2 (centres undefined),–,4.62% (inactive),97.7,102,-5.32% (inactive),3.65% (inactive),97.7% (inactive),102% (inactive)
Cc1cccc2cc(C#N)c(SCCN3CCCCC3)nc12,–,-10% (inactive),78.2,68.2,1.35% (inactive),-0.18% (inactive),61.8% (inactive),68.2% (inactive)
CCn1c(SCC(=O)Nc2ccc(C(=O)OC)cc2)nnc1-c1cccs1,–,5.75% (inactive),86.6,92.3,-6% (inactive),6.98% (inactive),109% (inactive),92.3% (inactive)
CC1(C)C2CCC1(CS(=O)(=O)NCc1ccc(C(=O)O)cc1)C(=O)C2 (centres undefined),–,23.7% (inactive),84.2,108,-0.39% (inactive),3.33% (inactive),103% (inactive),108% (inactive)
Cc1cccc(-n2ncc(C#N)c2N)c1,–,3.67% (inactive),100,104,-2.76% (inactive),-1.11% (inactive),109% (inactive),104% (inactive)
CCCS(=O)(=O)N1CCN(C(=O)CCC2CCCC2)CC1,–,0.865% (inactive),84.1,85,-3.29% (inactive),-1.11% (inactive),101% (inactive),85% (inactive)
CCOC(=O)C1CCCN(S(=O)(=O)c2cccs2)C1 (centres undefined),–,12.7% (inactive),96.7,109,0.66% (inactive),-6.03% (inactive),110% (inactive),109% (inactive)
Cc1c(NC(=O)C2CCCNC2=O)c(=O)n(-c2ccccc2)n1C (centres undefined),–,-0.405% (inactive),107,107,-2.24% (inactive),3.33% (inactive),107% (inactive),107% (inactive)
COc1ccccc1Cn1c(-c2ccco2)nc2nc3ccccc3nc21,–,7.3% (inactive),52.6,59.9,-6.93% (inactive),8.41% (inactive),52.5% (inactive),59.9% (inactive)
CC(=O)Nc1ccc(S(=O)(=O)N2CCSC2c2ccccc2)cc1 (centres undefined),–,5.05% (inactive),86.4,91.5,-1.82% (inactive),0.32% (inactive),99.6% (inactive),91.5% (inactive)
CN(C)c1ccnc(NCc2ccccc2)c1C#N,–,6.29% (inactive),79.5,85.8,-4.53% (inactive),4.6% (inactive),92.7% (inactive),85.8% (inactive)
CCOc1ccccc1N1C(=O)CC(Sc2ncccc2C(=O)O)C1=O (centres undefined),–,12.7% (inactive),87.2,99.9,-3.29% (inactive),1.59% (inactive),97% (inactive),99.9% (inactive)
CCCCCC1NC(=O)NC1CCCCCC(=O)O (centres undefined),–,14.3% (inactive),89.2,104,-0.91% (inactive),-2.22% (inactive),98.5% (inactive),104% (inactive)
Cc1ccnc(NC(=O)Nc2ccc(F)cc2)c1,–,12.9% (inactive),91.2,104,-2.08% (inactive),-8.41% (inactive),99.9% (inactive),104% (inactive)
Cc1nc(NC2=NCN(CCc3ccccc3)CN2)nc2c(C)cccc12,–,-15.7% (inactive),93.7,78,-3.82% (inactive),4.76% (inactive),81.9% (inactive),78% (inactive)
CCOc1ccc(C(=O)Cc2ccc3oc(C(=O)O)cc3c2)c(O)c1,–,10.4% (inactive),88.4,98.8,-4.29% (inactive),7.62% (inactive),89.4% (inactive),98.8% (inactive)
CCCOc1ccc(S(=O)(=O)NCCCN2CCOCC2)c2ccccc12,–,7.43% (inactive),82.6,90,-6.13% (inactive),4.6% (inactive),83.2% (inactive),90% (inactive)
